Data as given in ChEMBL document CHEMBL4028872, “Structure-Activity Relationship, Pharmacological Characterization, and Molecular Modeling of Noncompetitive Inhibitors of the Betaine/γ-Aminobutyric Acid Transporter 1 (BGT1)” (J Med Chem, 2017).

Tests used:
Format in all cases: cell-based
[1] = target: Sodium- and chloride-dependent GABA transporter 1 (Mus musculus, UniProt P31648); experiment: Inhibition of mouse GAT1 expressed in HEK293 cells assessed as reduction in [3H]GABA uptake after 3 mins by scintillation counting method
Outline: (§1)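 HEK293 lines stably expressing a single mouse GAT subtype, kept under blasticidin-S (5 µg/mL) selection. Cells were assayed about 24 h after plating with 30 nM [3H]GABA plus varying compound concentrations for 3 min at 37 °C in HBSS buffered with 20 mM HEPES (1 mM CaCl2, 1 mM MgCl2, pH 7.4). Cells were washed ice-cold and radioactivity counted. IC50 came from sigmoidal variable-slope fits.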

GABA transporter 2 = target: T1, GABA transporter 2 (Mus musculus, UniProt P31651); experiment: Inhibition of mouse BGT1 expressed in HEK293 cells assessed as reduction in [3H]GABA uptake after 3 mins by scintillation counting method; settings: read-out: IC50; outline: as §1
T1 sequence (P31651 whole entry): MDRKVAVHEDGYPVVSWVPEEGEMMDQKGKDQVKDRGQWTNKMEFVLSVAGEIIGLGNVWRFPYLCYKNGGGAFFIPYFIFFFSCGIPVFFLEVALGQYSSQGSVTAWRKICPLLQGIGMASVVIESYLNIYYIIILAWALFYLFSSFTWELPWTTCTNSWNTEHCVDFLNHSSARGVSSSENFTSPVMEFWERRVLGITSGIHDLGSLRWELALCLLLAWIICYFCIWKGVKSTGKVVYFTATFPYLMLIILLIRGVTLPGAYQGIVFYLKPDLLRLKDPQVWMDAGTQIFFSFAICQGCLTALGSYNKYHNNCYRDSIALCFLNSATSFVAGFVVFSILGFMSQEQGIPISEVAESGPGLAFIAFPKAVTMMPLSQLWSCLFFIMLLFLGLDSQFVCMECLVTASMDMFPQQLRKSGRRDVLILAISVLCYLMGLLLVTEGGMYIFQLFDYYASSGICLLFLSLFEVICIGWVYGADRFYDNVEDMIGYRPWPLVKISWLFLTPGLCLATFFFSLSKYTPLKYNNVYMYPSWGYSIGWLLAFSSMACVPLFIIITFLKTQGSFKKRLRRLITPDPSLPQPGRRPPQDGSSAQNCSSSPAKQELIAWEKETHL

GABA transporter 3 = target: T2, GABA transporter 3 (Mus musculus, UniProt P31649); experiment: Inhibition of mouse GAT2 expressed in HEK293 cells assessed as reduction in [3H]GABA uptake after 3 mins by scintillation counting method
T2 sequence (P31649 whole entry): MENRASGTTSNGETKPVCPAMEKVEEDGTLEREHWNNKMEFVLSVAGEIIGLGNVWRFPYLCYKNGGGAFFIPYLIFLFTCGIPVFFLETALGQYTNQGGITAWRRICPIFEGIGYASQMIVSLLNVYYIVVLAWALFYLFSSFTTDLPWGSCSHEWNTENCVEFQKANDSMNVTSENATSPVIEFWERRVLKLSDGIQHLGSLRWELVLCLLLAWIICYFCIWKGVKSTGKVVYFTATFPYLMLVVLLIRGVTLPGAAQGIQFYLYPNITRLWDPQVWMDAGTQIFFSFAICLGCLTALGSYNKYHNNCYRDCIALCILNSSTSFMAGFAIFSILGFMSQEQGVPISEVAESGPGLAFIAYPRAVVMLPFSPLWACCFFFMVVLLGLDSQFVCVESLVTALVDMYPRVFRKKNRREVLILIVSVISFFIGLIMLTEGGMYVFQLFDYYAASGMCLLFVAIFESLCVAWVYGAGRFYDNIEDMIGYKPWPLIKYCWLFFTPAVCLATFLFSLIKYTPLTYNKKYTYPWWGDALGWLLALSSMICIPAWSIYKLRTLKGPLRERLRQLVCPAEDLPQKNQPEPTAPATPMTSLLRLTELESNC
Outline: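 HEK293 cells stably expressing mouse GAT2 were kept under blasticidin-S (5 µg/mL) selection. Ice-cold washes preceded scintillation counting. IC50 came from a variable-slope sigmoidal fit.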

[2] = target: Sodium- and chloride-dependent GABA transporter 1 (Homo sapiens, UniProt P30531); settings: read-out: IC50
Chain of Sodium- and chloride-dependent GABA transporter 1 (Homo sapiens, UniProt P30531) (P30531 whole entry): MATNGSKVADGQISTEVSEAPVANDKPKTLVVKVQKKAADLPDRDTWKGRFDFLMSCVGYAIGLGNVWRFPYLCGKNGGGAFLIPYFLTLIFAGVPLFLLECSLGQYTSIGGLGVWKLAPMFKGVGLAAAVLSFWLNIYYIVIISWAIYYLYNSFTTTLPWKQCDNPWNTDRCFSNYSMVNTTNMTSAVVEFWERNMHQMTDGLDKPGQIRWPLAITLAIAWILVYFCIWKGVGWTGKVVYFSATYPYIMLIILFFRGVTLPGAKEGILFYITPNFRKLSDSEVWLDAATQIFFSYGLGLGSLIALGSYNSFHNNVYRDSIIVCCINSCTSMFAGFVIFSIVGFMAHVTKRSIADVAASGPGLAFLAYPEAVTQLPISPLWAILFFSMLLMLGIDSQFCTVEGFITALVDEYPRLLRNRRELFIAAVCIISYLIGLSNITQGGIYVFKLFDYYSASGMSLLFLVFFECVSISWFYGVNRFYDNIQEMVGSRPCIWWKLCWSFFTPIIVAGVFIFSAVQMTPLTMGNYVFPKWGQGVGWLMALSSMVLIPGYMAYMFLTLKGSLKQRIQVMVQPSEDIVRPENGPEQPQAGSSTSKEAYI

| Structure (SMILES) | IC50 [1] [µM] | IC50 (GABA transporter 2) [µM] | IC50 (GABA transporter 3) [µM] | IC50 [2] [µM] |
| --- | --- | --- | --- | --- |
| O=C(NC1CCN(Cc2cc(Cl)cc(Cl)c2)CC1)c1ccc(Cl)cc1Cl | > 300 | > 300 | > 300 | – |
| O=C(NC1CCN(Cc2cccc(O)c2)CC1)c1ccc(Cl)nc1Cl | > 300 | > 300 | > 300 | – |
| O=C(O)c1cccc(CN2CCC(NC(=O)c3ccc(Cl)nc3Cl)CC2)c1 | > 300 | > 300 | > 300 | – |
| COc1cccc(CN2CCC(NC(=O)c3cccnc3)CC2)c1 | > 1000 | > 1000 | > 1000 | – |
| O=C(NC1CCN(Cc2ccccc2)CC1)c1ccnc(Cl)c1 | > 1000 | 300 | > 1000 | – |
| O=C(NC1CCN(Cc2cccc(F)c2)CC1)c1ccc(Cl)cc1Cl | > 1000 | 34 | > 1000 | – |
| Cc1cccc(CN2CCC(NC(=O)c3ccc(Cl)cc3Cl)CC2)c1 | > 300 | > 300 | > 300 | – |
| COc1cccc(CN2CCC(NC(=O)c3ccc(Cl)cc3Cl)CC2)c1 | > 200 | 26 | > 200 | – |
| O=C(NC1CCN(Cc2ccccc2)CC1)c1ccncc1 | > 1000 | 1150 | > 1000 | – |
| COc1cccc(CN2CCC(NC(=O)c3cccnc3Cl)CC2)c1 | > 1000 | 1670 | > 1000 | – |
| COc1cccc(CN2CCC(NC(=O)c3ccc(Cl)nc3)CC2)c1 | > 1000 | 115 | 540 | – |
| Clc1ccc(CNC2CCN(Cc3ccccc3)CC2)c(Cl)c1 | – | 112 | > 400 | > 400 |
| COc1cc(CN2CCC(NC(=O)c3ccc(Cl)cc3Cl)CC2)cc(OC)c1 | > 1000 | 30 | 1200 | – |
| O=C(OC1CCN(Cc2ccccc2)CC1)c1ccc(Cl)cc1Cl | – | > 1000 | > 1000 | > 1000 |
| O=C(NC1CCN(Cc2cccs2)CC1)c1ccc(Cl)nc1Cl | > 300 | > 300 | > 300 | – |
| O=C(NC1CCN(Cc2ccccc2)CC1)c1ccc(Cl)cc1 | > 1000 | 77 | 590 | – |
| O=C(NC1CCN(Cc2ccccc2)CC1)c1cnccc1Cl | > 1000 | 39 | 150 | – |
